Compounds with a hit are over-represented: about 1.7% of the library has one in this group of screens.
MLLE-PAM2 inh: blocks PAM2 peptide binding to the PABP1 MLLE domain; 360,000 tested, 0.36% active; P11940; AID 588489; inhibition, % at 20 µM; GST-MLLE / FITC-PAM2 fluorescence polarization; in the data active = inhibition above about 35%, passing the limit was not always enough;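 note: plate controls were DMSO wells with GST-MLLE for no effect and wells lacking GST-MLLE protein for full effect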
Target sequence (P11940 whole entry, looked up, the tested form may be a part): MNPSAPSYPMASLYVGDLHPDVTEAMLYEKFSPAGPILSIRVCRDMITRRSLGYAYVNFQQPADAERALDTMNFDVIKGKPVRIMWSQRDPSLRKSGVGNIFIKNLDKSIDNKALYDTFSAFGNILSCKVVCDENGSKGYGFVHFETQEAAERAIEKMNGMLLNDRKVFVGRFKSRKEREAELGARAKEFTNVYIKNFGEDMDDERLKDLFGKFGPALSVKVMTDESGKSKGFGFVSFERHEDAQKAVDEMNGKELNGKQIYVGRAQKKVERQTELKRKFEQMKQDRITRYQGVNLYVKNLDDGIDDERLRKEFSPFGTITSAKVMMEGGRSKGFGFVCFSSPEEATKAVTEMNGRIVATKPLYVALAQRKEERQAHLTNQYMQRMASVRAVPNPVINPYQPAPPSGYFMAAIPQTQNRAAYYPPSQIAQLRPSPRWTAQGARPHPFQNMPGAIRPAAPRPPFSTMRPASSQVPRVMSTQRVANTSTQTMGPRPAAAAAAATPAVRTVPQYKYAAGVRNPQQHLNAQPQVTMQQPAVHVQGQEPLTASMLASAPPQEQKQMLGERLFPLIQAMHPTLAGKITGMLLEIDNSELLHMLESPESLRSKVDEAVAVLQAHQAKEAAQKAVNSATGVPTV
eIF4H inh: inhibitors of RNA binding by human eIF4H; eIF4H fluorescence polarization binding assay; inhibition, % at 35 µM; 290,000 tested, 0.94% active;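 note: calls also rest on retests at 20 µM and on dose response follow-up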
PABP polyA inh: blocks human PABP binding to poly(A) RNA. P11940. fluorescence polarization. inhibition, % at 35 µM. 290,000 tested, 1% active. AID 2014;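 note: calls also rest on retests at 20 µM and on dose response follow-up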
SKN-1 block: blocks SKN-1 activity in C. elegans. C. elegans VP596 Pgst-4::GFP/RFP ratio, acrylamide-induced, 24 h. inhibition, % at 21.8 µM. 360,000 tested, 0.49% active;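 active = interference check ratio from 0.5 to 1.5 plus GFP to RFP signal ratio inhibition reaching or exceeding a fixed threshold, cut at about 30% in these data, passing the limit was not always enough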
MT1-MMP act inh: blocks activation of human MT1-MMP. HT1080 RFP-PRO-GFP cells, GFP/RFP ratio fluorescence, overnight; percent of plate control window, DMSO zero. GFP/RFP ratio change, % at 20 µM. 360,000 tested, 0.061% active;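 active = GFP/RFP ratio change of at least 30% with cell ATP level not reduced by more than half and red fluorescence within 50% of control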
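Assay system: HT1080 cells carrying an RFP-PRO-GFP reporter | Dosing: Single dose of 20 µM compound, 1% DMSO final | Incubation: Cells overnight before dosing, compound overnight, 37 °C, 5% CO2 | Evaluation: GFP/RFP fluorescence ratio | Control set: DMSO and RFP-L50D-GFP cell wells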
The depositor's hits bear a star; ? = inconclusive; / = not tested or not shown; + = active, no number. Unless noted, the rule behind the calls is not given here.

SMILES | MLLE-PAM2 inh | eIF4H inh | PABP polyA inh | SKN-1 block | MT1-MMP act inh
Cc1cccc(C)c1N(CC(=O)Nc1cccc(N(C)S(C)(=O)=O)c1)S(C)(=O)=O | -2 | -1 | -12 | 37* | -1
CC12CCC(O)CC1=CCC1C2CCC2(C)C1CCC21CCC(=O)O1 (stereo not given) | -4 | 12* | 66* | -4 | 6
CCCCn1nnnc1NCc1ccc(C)s1 | -14 | 5 | -1 | 41* | 4
CCCCn1c2ccc(F)cc2c2nnc(SCCN3CCOCC3)nc21 | 45* | -7 | 8 | 10 | -1
COC(=O)CSc1nnc(SCc2ccc(OC)cc2)s1 | -51 | 5 | 14 | 39* | 2
CCO[C@@H]1OC(C(=O)O)=C[C@H](C)[C@H]1CCCO | -6 | 34 | 52* | 0 | 3
Cc1cc(Cn2nnc(-c3ccc(Br)cc3)n2)cc(C)c1O | -2 | / | / | -7 | 4
CC(CC(=O)NC1CCCC1)c1ccccc1 (stereo not given) | 2 | -6 | 50* | 7 | -5
Cc1cccc(NC(=O)c2cccc(C(=O)Nc3cccc(C)n3)c2)n1 | -8 | -5 | 11 | 3 | -3
Cc1ccc(/C=C2/NC(=O)N(Cc3ccccc3)C2=O)s1 | -64 | ? | ? | 4 | -68
COc1ccc(CNC(C)C2COc3ccccc3O2)c(OC)c1 (stereo not given) | -1 | -1 | 8 | 37* | -4
CCOC(=O)COc1ccc2c(C#N)c3ccccn3c2c1 | 43* | 83 | -1 | -3 | -3
COC(=O)C1=C(O)/C(=C\c2sccc2C)N=C1C | 1 | 65* | 4.9* | 11 | 7
COc1ccc(C(=O)C[n+]2ccc3ccccc3c2C)cc1 | 5 | 91* | 51* | 10 | 4
COc1ccc(NC(=S)NC(=O)c2csnn2)cc1 | 25 | 5 | 0 | -5 | 1
COC(=O)C(C)N1C(=O)S/C(=C/c2cc(C)n(-c3ccccn3)c2C)C1=O (stereo not given) | -7 | 83* | 75* | 2 | -6
O=C(NN=Cc1ccccc1C(=O)O)c1cccc(S(=O)(=O)Nc2cccc(C(F)(F)F)c2)c1 | 5 | / | / | -10 | -2
O=C(CSc1ncn(-c2ccccc2)n1)N1CCc2ccccc21 | 20 | -6 | 4 | 6 | -4
O=C(Nc1ccc(-c2nc3cccnc3s2)cc1)c1ccco1 | -3 | -1 | 13 | 46* | -1
N#Cc1ccc2c(=O)n(-c3ccccc3)sc2c1 | 39* | / | / | 20 | 6
CCC1(C)Cc2nc3sc(C(=O)O)c(N)c3cc2CO1 (stereo not given) | -6 | 12* | 71* | -5 | -11
O=c1[nH]c2cc3c(cc2cc1C(c1nnnn1Cc1ccccc1)N1CCCCCC1)OCCO3 (stereo not given) | -14 | 130 | 124* | 7 | -10
N/C(=N\OC(=O)c1cccc(Cl)c1)c1ccncc1 | -7 | -8 | -2 | 19 | 1
COc1cc(NCCCCC(C)N)c2nccc(C)c2c1 (stereo not given) | -1 | / | / | 36* | -13
Cc1cc(C)n(CCc2nc(-c3cccs3)cs2)n1 | 16 | 2 | -3 | 2 | 2
SMILES | MLLE-PAM2 inh | eIF4H inh | PABP polyA inh | SKN-1 block | MT1-MMP act inh
Cc1nn(CC(=O)N(C)C2CCS(=O)(=O)C2)c(C)c1S(=O)(=O)N(C)C (stereo not given) | 5 | / | / | 12 | 0
CN(CC(=O)Nc1ccc(Cl)c(C(F)(F)F)c1)C(=O)COC(=O)C1CC2CCCC(C1)C2=O (stereo not given) | -14 | / | / | 27 | 2
O=[N+]([O-])c1cccc(C2Nc3cccc4cccc(c34)N2)c1 | 16 | 44 | 2 | 10 | 0
O=C1Cc2cccc(=O)c(O)c2C(=O)O1 | 9 | / | / | 1 | 1
CN(C)c1nc(=S)nc(NCc2ccccc2)[nH]1 | 33 | -2 | -7 | -3 | -1
O=C1Nc2ccccc2C1C(C[N+](=O)[O-])c1ccccc1 (stereo not given) | 9 | 3 | -4 | -14 | 0
Cc1ccc2nc(C)c(C(=O)N/N=C/c3ccco3)cc2c1 | 2 | 10 | 9 | 11 | 3
C/C(=N\NC(=O)c1ccc(NS(=O)(=O)c2cccs2)cc1)c1ccc(Cl)cc1 | -4 | 1 | -1 | 12 | 1
c1ccc(OCc2nc(-c3cccs3)no2)cc1 | 0 | -3 | -2 | 40* | 5
Cc1ccc(C)c(N2CCN(C(=O)Cc3c(C(=O)O)[nH]c4ccc(Cl)cc34)CC2)c1 | 5 | ? | 2.0* | 0 | 17
COc1ccc(NC(=O)CCNS(=O)(=O)c2ccc3[nH]c(=O)oc3c2)cc1Cl | -30 | 8 | -3 | 3 | 4
COc1ccc(N2CC(C(=O)NNC(=O)c3ccc(Br)cc3)CC2=O)c(OC)c1 (stereo not given) | -17 | / | / | 4 | 2
Cc1ccc(S(=O)(=O)/N=C2/NC(=O)/C(=C\c3ccco3)S2)cc1 | 4 | 66* | 54* | 5 | -14
CSc1ccccc1-c1nnc(-c2ccc(Cl)cc2Cl)o1 | 4 | 2 | 1 | 1 | -1
Brc1csc(C=Nc2ccc3c(c2)OCCOCCOCCOCCO3)c1 | 7 | 32 | 21 | 4 | 0
COc1ccc(NC(=O)c2cccc(Oc3ccccc3)c2)cn1 | 8 | -4 | -2 | 2 | -11
COc1cc(Cl)c(C)cc1NC(=O)CSc1sc2c(O)cc(=O)[nH]c2c1C#N | -20 | 71* | 44* | 23 | -3
Oc1ccccc1/C=C/c1noc(-c2ccccc2O)n1 | 12 | 3 | 52* | 6 | 0
CCN(CC)c1ccc(C2Nc3cccc4cccc(c34)N2)cc1 | -26 | 6 | 2 | -5 | 0
CC(OC(=O)c1ccc(NC(=O)CC#N)cc1)C(=O)Nc1nc(-c2ccccc2)cs1 (stereo not given) | -8 | / | / | -13 | -8
CC(=O)NCCc1cc2cc(C)c(C)cc2[nH]c1=O | 2 | 1 | 5 | 32* | 5
Clc1cccc(OCc2nc(-c3ccncc3)no2)c1 | -6 | 7 | -4 | 48* | 1
COc1cc(/C=C2\SC(=O)N(CC(=O)Nc3cccc(C)c3)C2=O)cc([N+](=O)[O-])c1O | -1 | 15 | -7 | 11 | 21
CCO/C=C1\C(=O)N(CC)c2ccccc21 | 16 | + | 70* | 27 | -1
